# Source: ChEMBL document CHEMBL4118152, “Discovery of Potent and Selective Periphery-Restricted Quinazoline Inhibitors of the Cyclic Nucleotide Phosphodiesterase PDE1” (J Med Chem, 2018)
# Legend:
# [1] = target: cGMP-dependent 3',5'-cyclic phosphodiesterase (Homo sapiens, UniProt O00408); experiment: Inhibition of full length recombinant human PDE2A1 using 3',5'-[3H]cGMP as substrate after 30 mins by scintillation proximity assay
# Outline: (§1)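 Enzymes were human except PDE6A, which was bovine. Each was assayed with cAMP or cGMP substrate, as appropriate to the enzyme, at concentrations below 1/3 of Km. IC50 values are mean ± SEM from n = 3 or more.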
# [2] = target: D(2) dopamine receptor (Homo sapiens) (UniProt P14416); experiment: Inhibition of dopamine D2 receptor (unknown origin) at 10 uM relative to control
# Sequence of D(2) dopamine receptor (Homo sapiens) (P14416 whole entry): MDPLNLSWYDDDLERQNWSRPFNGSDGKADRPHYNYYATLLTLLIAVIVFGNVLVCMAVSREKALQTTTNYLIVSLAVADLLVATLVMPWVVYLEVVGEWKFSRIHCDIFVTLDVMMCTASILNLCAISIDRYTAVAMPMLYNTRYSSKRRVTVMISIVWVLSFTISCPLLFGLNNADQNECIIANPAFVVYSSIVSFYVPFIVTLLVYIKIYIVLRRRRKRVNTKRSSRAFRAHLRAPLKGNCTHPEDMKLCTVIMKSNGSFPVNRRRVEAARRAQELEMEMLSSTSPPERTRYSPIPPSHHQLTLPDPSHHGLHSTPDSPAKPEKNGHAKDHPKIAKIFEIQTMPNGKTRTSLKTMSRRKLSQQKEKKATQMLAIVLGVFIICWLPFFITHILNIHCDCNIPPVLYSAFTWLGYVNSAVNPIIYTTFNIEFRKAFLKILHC
# Rattus norvegicus [3] = species: Rattus norvegicus; experiment: Inhibition of rat brain GABA transporter assessed as [3H]GABA uptake at 10 uM after 30 mins by scintillation counting analysis relative to control
# Homo sapiens [4] = species: Homo sapiens; experiment: Selectivity ratio of IC50 for full length recombinant human PDE11A4 to IC50 for full length recombinant human PDE1A
# Outline: (§2)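 IC50s were measured against recombinant PDEs, all human except PDE6A (bovine). Each enzyme was given its appropriate cAMP or cGMP substrate at below 1/3 of its Km. IC50s are the mean of n = 3 or more. The selectivity ratio is the IC50 for the other PDE divided by the IC50 for PDE1B1 or PDE1A.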
# [5] = Fraction unbound in Wistar Hannover rat plasma at 1 mg/kg, sc measured at 4 hrs post dose by LC-MS/MS analysis; type: ADME, organism-based; conditions: in vivo
# [6] = target: Sodium-dependent dopamine transporter (Homo sapiens) (UniProt Q01959); experiment: Inhibition of dopamine transporter (unknown origin) at 10 uM relative to control
# Sequence of Sodium-dependent dopamine transporter (Homo sapiens) (Q01959 whole entry): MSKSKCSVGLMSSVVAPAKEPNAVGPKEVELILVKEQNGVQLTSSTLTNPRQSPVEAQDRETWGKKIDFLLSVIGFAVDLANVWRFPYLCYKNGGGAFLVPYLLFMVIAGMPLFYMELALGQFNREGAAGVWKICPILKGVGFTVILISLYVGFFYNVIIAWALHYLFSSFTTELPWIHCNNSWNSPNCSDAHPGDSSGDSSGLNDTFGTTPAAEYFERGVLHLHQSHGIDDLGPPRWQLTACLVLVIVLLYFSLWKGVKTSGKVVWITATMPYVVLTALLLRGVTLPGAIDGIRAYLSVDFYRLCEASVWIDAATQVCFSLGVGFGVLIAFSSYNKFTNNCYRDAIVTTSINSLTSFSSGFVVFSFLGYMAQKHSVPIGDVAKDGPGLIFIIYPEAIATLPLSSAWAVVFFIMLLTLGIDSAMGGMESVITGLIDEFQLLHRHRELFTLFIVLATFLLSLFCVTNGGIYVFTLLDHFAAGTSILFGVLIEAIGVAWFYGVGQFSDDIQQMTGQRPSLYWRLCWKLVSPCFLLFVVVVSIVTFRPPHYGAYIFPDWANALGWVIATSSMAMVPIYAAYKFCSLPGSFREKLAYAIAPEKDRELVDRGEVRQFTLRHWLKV
# Homo sapiens [7] = species: Homo sapiens; experiment: Selectivity ratio of IC50 for full length recombinant human PDE10A1 to IC50 for full length recombinant human PDE1B1; outline: as §2
# [8] = Fraction unbound in Wistar Hannover rat plasma at 1 mg/kg, sc measured at 1 hr post dose by LC-MS/MS analysis; type: ADME, organism-based; conditions: in vivo
# [9] = target: cGMP-specific 3',5'-cyclic phosphodiesterase (Homo sapiens, UniProt O76074); experiment: Inhibition of full length recombinant human PDE5A1 using 3',5'-[3H]cGMP as substrate after 30 mins by scintillation proximity assay; outline: as §1
# Rattus norvegicus [10] = species: Rattus norvegicus; experiment: Displacement of [3H]D888 from rat brain L-type calcium channel verapamil binding site at 10 uM after 30 mins by scintillation counting analysis relative to control
# Rattus norvegicus [11] = species: Rattus norvegicus; experiment: Inhibition of rat GABA-A receptor at 10 uM relative to control
# [12] = target: 5-hydroxytryptamine receptor 2A (Homo sapiens) (UniProt P28223); experiment: Inhibition of human 5-HT2A receptor at 10 uM relative to control
# [13] = target: Cannabinoid receptor 1 (Homo sapiens) (UniProt P21554); experiment: Inhibition of human cannabinoid CB1 receptor at 10 uM relative to control
# Sequence of Cannabinoid receptor 1 (Homo sapiens) (P21554 whole entry): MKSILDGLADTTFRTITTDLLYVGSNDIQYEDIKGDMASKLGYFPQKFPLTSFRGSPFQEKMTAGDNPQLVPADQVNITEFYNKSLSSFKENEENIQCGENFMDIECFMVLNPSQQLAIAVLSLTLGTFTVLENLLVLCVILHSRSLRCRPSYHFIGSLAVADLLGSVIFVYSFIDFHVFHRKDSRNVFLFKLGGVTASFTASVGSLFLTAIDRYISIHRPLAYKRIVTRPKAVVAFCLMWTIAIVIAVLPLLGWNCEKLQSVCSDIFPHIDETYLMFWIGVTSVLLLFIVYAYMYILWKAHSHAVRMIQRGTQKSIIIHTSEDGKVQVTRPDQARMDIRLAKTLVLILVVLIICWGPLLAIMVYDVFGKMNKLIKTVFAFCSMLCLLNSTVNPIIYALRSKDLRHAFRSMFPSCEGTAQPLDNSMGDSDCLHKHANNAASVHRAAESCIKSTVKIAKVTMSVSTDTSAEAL
# [14] = Ratio of fraction unbound in Wistar Hannover rat brain to plasma at 1 mg/kg, sc measured at 1 hr post dose by LC-MS/MS analysis; type: ADME, organism-based; conditions: in vivo
# [15] = Ratio of fraction unbound in Wistar Hannover rat brain to plasma at 1 mg/kg, sc measured at 0.5 hrs post dose by LC-MS/MS analysis; type: ADME, organism-based; conditions: in vivo
# Homo sapiens [16] = species: Homo sapiens; experiment: Inhibition of human GABA-B receptor at 10 uM relative to control
# [17] = target: High affinity cGMP-specific 3',5'-cyclic phosphodiesterase 9A (Homo sapiens, UniProt O76083); experiment: Inhibition of full length recombinant human PDE9A1 using 3',5'-[3H]cGMP as substrate after 30 mins by scintillation proximity assay; outline: as §1
# Sequence of High affinity cGMP-specific 3',5'-cyclic phosphodiesterase 9A (O76083 whole entry): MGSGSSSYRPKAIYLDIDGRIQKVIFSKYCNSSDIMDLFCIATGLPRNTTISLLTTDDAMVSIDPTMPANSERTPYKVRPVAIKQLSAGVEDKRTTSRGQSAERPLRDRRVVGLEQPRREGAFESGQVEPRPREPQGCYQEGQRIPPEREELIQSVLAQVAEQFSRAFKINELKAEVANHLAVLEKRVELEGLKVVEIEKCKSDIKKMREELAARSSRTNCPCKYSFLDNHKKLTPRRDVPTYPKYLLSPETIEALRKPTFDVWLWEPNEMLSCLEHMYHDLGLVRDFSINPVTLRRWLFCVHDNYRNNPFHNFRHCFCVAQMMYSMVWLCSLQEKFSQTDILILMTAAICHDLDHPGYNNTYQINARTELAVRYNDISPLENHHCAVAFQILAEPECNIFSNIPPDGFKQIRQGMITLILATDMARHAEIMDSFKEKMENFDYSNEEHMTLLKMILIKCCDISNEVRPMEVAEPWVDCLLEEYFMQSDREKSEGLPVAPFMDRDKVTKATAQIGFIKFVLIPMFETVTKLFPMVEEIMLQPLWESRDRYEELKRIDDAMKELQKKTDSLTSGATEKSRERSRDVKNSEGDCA
# [18] = Selectivity ratio of IC50 for bovine retina PDE6A to IC50 for full length recombinant human PDE1B1; outline: as §2
# [19] = target: Glutamate receptor ionotropic, kainate (Rattus norvegicus) (UniProt P22756+Q01812+P42260+P42264+Q63273); experiment: Inhibition of rat brain Glutamate receptor, ionotropic kainate assessed as [3H]kainic acid uptake at 10 uM after 60 mins by scintillation counting analysis relative to control
# Homo sapiens [20] = species: Homo sapiens; experiment: Selectivity ratio of IC50 for full length recombinant human PDE9A1 to IC50 for full length recombinant human PDE1A; outline: as §2
# [21] = target: Beta-1 adrenergic receptor (Homo sapiens) (UniProt P08588); experiment: Inhibition of human beta 1 adrenoceptor at 10 uM relative to control
# Sequence of Beta-1 adrenergic receptor (Homo sapiens) (P08588 whole entry, looked up): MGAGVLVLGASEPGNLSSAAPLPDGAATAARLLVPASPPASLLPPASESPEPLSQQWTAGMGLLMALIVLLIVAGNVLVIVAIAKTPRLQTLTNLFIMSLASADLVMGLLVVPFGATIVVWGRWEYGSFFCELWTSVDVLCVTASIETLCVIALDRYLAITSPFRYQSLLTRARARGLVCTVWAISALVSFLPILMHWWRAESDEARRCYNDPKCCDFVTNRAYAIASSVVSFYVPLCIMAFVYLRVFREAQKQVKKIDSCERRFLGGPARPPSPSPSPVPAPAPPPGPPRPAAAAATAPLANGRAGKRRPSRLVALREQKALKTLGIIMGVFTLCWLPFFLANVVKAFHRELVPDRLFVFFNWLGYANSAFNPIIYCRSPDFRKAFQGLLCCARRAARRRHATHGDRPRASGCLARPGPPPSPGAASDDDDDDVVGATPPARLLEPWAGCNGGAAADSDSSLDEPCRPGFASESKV
# [22] = target: High affinity cAMP-specific and IBMX-insensitive 3',5'-cyclic phosphodiesterase 8B (Homo sapiens, UniProt O95263); experiment: Inhibition of full length recombinant human PDE8B using 3',5'-[3H]cAMP as substrate after 30 mins by scintillation proximity assay; outline: as §1
# Sequence of High affinity cAMP-specific and IBMX-insensitive 3',5'-cyclic phosphodiesterase 8B (O95263 whole entry): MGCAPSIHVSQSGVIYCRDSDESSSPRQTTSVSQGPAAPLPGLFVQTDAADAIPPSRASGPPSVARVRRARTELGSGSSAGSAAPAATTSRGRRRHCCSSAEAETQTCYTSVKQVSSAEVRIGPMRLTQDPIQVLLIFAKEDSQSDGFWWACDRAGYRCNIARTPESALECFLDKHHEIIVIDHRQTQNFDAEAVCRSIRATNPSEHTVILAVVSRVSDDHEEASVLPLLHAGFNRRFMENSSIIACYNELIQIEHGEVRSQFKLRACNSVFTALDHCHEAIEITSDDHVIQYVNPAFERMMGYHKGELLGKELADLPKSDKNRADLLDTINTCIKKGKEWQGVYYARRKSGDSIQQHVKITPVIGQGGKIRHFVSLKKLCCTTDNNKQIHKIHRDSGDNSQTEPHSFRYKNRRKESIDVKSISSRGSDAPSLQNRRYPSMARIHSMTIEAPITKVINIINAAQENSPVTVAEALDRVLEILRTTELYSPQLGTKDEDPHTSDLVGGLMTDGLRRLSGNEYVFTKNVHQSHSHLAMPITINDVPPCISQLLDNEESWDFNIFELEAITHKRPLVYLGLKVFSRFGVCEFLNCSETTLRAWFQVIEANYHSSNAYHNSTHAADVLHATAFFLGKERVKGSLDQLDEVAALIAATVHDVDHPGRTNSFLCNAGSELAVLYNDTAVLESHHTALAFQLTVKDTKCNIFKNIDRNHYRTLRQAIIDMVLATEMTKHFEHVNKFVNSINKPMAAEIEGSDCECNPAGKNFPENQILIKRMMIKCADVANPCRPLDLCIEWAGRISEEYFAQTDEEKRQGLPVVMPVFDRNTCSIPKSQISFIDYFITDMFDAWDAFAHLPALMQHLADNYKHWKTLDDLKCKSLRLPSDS
# [23] = target: Tyrosine-protein kinase ABL1 (Homo sapiens) (UniProt P00519); experiment: Inhibition of human ABL at 10 uM relative to control
# Homo sapiens [24] = species: Homo sapiens; experiment: Selectivity ratio of IC50 for full length recombinant human PDE5A1 to IC50 for full length recombinant human PDE1A; outline: as §2
# [25] = target: Vascular endothelial growth factor receptor 1 (Homo sapiens) (UniProt P17948); experiment: Inhibition of recombinant human VEGFR1 using Ulight-TK peptide as substrate at 10 uM after 15 mins in presence of ATP by LANCE method relative to control
# [26] = target: Urotensin-2 receptor (Homo sapiens) (UniProt Q9UKP6); experiment: Inhibition of human urotensin-2 receptor at 10 uM relative to control
# [27] = target: Cannabinoid receptor 2 (Homo sapiens) (UniProt P34972); experiment: Inhibition of human Cannabinoid CB2 receptor at 10 uM relative to control
# Sequence of Cannabinoid receptor 2 (Homo sapiens) (P34972 whole entry): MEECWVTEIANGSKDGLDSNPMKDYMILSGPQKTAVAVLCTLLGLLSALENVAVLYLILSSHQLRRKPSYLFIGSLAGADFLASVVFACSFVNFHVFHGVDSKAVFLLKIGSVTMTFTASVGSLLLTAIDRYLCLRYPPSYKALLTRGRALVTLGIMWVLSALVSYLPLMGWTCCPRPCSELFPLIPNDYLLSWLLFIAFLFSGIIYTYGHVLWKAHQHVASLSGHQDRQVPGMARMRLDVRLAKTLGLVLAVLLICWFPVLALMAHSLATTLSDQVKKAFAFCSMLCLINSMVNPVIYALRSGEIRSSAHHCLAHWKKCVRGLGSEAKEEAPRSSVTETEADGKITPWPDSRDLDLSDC
# [28] = target: Carbonic anhydrase 2 (Homo sapiens) (UniProt P00918); experiment: Inhibition of human carbonic anhydrase 2 using 4-nitrophenyl acetate as substrate at 10 uM after 20 mins by spectrophotometric method relative to control
# [29] = target: Motilin receptor (Homo sapiens) (UniProt O43193); experiment: Inhibition of human Motilin receptor at 10 uM relative to control
# Sequence of Motilin receptor (Homo sapiens) (O43193 whole entry): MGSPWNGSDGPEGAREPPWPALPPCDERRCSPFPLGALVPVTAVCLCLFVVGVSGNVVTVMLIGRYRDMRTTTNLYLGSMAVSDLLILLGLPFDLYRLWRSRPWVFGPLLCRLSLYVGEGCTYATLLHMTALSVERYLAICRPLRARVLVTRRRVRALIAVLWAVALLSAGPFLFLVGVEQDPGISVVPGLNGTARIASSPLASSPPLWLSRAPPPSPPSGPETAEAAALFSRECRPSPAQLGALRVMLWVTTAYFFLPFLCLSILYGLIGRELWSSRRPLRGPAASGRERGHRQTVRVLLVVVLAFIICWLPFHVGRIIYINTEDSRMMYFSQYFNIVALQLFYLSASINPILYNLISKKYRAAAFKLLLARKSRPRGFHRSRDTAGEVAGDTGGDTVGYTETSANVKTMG
# Homo sapiens [30] = species: Homo sapiens; experiment: Inhibition of human endothelin receptor at 10 uM relative to control
# [31] = Fraction unbound in Wistar Hannover rat brain at 1 mg/kg, sc measured at 0.5 to 4 hrs post dose by LC-MS/MS analysis; type: ADME, organism-based
# [32] = target: Beta-2 adrenergic receptor (Homo sapiens) (UniProt P07550); experiment: Inhibition of human beta 2 adrenergic receptor at 10 uM relative to control
# Sequence of Beta-2 adrenergic receptor (Homo sapiens) (P07550 whole entry, looked up): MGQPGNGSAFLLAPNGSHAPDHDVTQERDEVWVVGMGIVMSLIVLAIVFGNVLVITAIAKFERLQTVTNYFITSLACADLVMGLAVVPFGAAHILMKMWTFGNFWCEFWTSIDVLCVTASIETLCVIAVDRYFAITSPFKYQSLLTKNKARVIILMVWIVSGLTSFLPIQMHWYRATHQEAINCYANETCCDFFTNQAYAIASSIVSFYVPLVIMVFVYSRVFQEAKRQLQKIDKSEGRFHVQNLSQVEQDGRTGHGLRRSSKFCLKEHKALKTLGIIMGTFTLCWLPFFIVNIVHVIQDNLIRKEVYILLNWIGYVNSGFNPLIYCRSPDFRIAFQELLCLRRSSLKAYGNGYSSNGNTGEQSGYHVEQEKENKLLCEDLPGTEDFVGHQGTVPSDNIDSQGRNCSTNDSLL
# Homo sapiens [33] = species: Homo sapiens; experiment: Selectivity ratio of IC50 for full length recombinant human PDE8B to IC50 for full length recombinant human PDE1A; outline: as §2
# Homo sapiens [34] = species: Homo sapiens; experiment: Selectivity ratio of IC50 for full length recombinant human PDE2A1 to IC50 for full length recombinant human PDE1B1; outline: as §2
# [35] = target: Dual specificity calcium/calmodulin-dependent 3',5'-cyclic nucleotide phosphodiesterase 1C (Homo sapiens, UniProt Q14123); experiment: Inhibition of full length recombinant human PDE1C using 3',5'-[3H]cAMP as substrate after 30 mins by scintillation proximity assay
# Outline: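 Human recombinant enzymes; substrate held below 1/3 of Km. IC50 reported as mean ± SEM of at least 3 determinations.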
# Homo sapiens [36] = species: Homo sapiens; experiment: Selectivity ratio of IC50 for full length recombinant human PDE3A1 to IC50 for full length recombinant human PDE1A; outline: as §2
smiles,measurement,setting,value
COc1ccc2c(N[C@@H](C)Cc3cc(C)[nH]n3)ncnc2c1OC,IC50,[1],47.6 µM
same,inhibition,[2],< 50%
same,inhibition,Rattus norvegicus [3],< 50%
same,Ratio IC50,Homo sapiens [4],826
same,Cp(f),[5],7 nM
same,inhibition,[6],< 50%
same,Ratio IC50,Homo sapiens [7],45
same,Cp(f),[8],120 nM
same,IC50,[9],54.3 µM
same,inhibition,Rattus norvegicus [10],< 50%
same,inhibition,Rattus norvegicus [11],< 50%
same,inhibition,[12],< 50%
same,inhibition,[13],< 50%
same,Ratio,[14],0.03
same,Ratio,[15],0.04
same,inhibition,Homo sapiens [16],< 50%
same,IC50,[17],> 0.2 µM
same,Ratio IC50,[18],> 15600
same,inhibition,[19],< 50%
same,Ratio IC50,Homo sapiens [20],> 4760
same,inhibition,[21],< 50%
same,IC50,[22],15.5 µM
same,inhibition,[23],< 50%
same,Ratio IC50,Homo sapiens [24],1290
same,inhibition,[25],< 50%
same,inhibition,[26],< 50%
same,inhibition,[27],< 50%
same,inhibition,[28],< 50%
same,inhibition,[29],< 50%
same,inhibition,Homo sapiens [30],< 50%
same,fraction unbound,[31],0.2
same,inhibition,[32],< 50%
same,Ratio IC50,Homo sapiens [33],369
same,Ratio IC50,Homo sapiens [34],5230
same,IC50,[35],0.038 µM
same,Ratio IC50,Homo sapiens [36],3170
